Usually IC50 stands for the concentration at which inhibition is half-maximal. The inhibition is the percentage by which the read-out fell short of the control.

The text below walks through data of ChEMBL document CHEMBL4043285 (J Med Chem, 2018).

Calls of active or inactive are those of the source. No cut-off for these calls is given here.

The target of one data set is Aurora kinase B (Homo sapiens, UniProt Q96GD4). The experiment in a line: Inhibition of human recombinant AurKB after 4 hrs by ADP-Glo assay. In general terms: In ADP-Glo the light output rises with the ADP produced.
Sequence of Aurora kinase B (Q96GD4 whole entry): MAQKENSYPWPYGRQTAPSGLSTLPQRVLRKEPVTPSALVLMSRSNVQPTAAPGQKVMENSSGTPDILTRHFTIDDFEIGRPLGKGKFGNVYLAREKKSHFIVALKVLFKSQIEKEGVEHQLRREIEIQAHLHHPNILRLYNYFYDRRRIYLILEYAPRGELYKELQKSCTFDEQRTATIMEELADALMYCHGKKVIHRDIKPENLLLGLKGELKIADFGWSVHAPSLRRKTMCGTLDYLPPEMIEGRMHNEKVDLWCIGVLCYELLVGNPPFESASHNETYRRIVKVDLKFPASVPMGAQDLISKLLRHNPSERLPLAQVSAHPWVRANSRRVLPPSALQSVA
Another data set addresses T1, Aurora kinase A (Homo sapiens, UniProt O14965).
T1 sequence (O14965 whole entry): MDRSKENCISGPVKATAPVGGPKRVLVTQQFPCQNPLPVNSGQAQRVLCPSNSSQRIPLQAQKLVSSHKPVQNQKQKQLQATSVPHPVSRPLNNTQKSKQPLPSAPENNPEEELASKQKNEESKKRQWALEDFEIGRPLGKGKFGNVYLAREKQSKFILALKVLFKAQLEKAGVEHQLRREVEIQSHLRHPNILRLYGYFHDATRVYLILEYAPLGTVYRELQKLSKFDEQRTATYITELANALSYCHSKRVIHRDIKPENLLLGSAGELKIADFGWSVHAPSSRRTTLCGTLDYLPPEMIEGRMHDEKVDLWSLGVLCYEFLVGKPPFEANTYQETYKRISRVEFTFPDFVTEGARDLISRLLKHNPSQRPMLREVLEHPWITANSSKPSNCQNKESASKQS
Description: Inhibition of human recombinant AurKA after 4 hrs by ADP-Glo assay.

For another data set, the system named is Mus musculus. The experiment in a line: Protection against TNF-induced hypothermia in TNF-induced SIRS C57BL/6J mouse model at 50 mg/kg administered via oral gavage treated 1.5 hrs prior to TNF challenge by thermometric analysis. The class given is functional, organism-based. The gist of the method: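 Mice were dosed orally by gavage at 50 mg/kg, 1.5 h before challenge with murine TNF (mTNF).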

Data set [1] can be described thus: Inhibition of Aurk mouse L929sA cells transfected with human Fas assessed as reduction in cell growth after 24 hrs in presence of TNF by Hoechst 33342 staining-based microscopic assay. The essentials:
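L929sAhFAS cells exposed to compound; total cell number is counted after 24 h. IC50 is fitted from a dose–response curve of cell growth.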

Data set [2] concerns the target T2, Receptor-interacting serine/threonine-protein kinase 1 (Mus musculus) (UniProt Q60855).
T2 sequence (whole entry): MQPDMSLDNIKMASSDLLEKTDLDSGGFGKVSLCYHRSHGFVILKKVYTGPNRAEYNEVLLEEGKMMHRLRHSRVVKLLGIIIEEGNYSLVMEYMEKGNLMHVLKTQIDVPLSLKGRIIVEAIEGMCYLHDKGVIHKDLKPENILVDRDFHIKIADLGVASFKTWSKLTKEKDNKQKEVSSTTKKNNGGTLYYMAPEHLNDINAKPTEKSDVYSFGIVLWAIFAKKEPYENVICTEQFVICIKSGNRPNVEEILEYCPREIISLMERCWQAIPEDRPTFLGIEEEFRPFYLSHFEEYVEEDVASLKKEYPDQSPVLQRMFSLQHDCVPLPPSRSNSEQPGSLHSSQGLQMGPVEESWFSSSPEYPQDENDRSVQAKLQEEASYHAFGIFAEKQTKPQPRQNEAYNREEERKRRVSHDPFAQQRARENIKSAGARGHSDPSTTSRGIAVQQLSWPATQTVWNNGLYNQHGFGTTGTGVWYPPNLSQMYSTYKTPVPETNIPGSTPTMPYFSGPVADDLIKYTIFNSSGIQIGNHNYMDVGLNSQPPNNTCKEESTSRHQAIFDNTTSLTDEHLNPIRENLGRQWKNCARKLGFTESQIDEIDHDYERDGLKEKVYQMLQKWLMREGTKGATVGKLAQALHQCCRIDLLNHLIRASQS
Description: Inhibition of RIPK1 in mouse L929sA cells transfected with human Fas assessed as inhibition in TNF-induced necroptosis at 3 uM pretreated for 0.5 hrs followed by TNF and zVAD.fmk addition measured after 3 hrs by Hoechst 33342/propidium iodide staining-based assay relative to control. The class given is cell-based.

The target in data set [3] is T2, Receptor-interacting serine/threonine-protein kinase 1 (Mus musculus). The experiment in a line: Inhibition of RIPK1 in mouse L929sA cells transfected with human Fas assessed as inhibition in TNF-induced necroptosis at 3 uM pretreated for 24 hrs followed by TNF and zVAD.fmk addition measured after 3 hrs by Hoechst 33342/propidium iodide staining-based assay relative to control. The class given is cell-based.

Data set [4] has as its target T3, Receptor-interacting serine/threonine-protein kinase 1 (Homo sapiens, UniProt Q13546).
T3 sequence (Q13546 whole entry): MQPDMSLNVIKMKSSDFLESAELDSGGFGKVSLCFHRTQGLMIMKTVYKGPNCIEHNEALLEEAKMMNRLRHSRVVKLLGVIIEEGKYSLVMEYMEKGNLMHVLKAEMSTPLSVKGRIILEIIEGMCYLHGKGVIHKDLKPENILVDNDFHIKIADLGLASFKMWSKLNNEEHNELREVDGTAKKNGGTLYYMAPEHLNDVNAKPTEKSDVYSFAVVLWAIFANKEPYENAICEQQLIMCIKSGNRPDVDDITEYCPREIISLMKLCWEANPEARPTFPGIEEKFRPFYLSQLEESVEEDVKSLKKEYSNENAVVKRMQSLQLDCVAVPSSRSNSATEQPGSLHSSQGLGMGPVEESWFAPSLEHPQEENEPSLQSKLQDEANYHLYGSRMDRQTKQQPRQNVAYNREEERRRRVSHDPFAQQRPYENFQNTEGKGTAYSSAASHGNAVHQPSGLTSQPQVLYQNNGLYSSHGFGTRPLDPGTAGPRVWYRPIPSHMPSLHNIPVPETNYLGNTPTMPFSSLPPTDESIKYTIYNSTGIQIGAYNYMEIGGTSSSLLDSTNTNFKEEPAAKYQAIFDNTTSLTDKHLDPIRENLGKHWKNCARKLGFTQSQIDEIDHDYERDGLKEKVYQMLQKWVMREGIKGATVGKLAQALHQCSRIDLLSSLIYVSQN
The experiment in a line: Inhibition of human recombinant RIPK1 after 4 hrs by ADP-Glo assay.

Data set [5] in a line: Inhibition of Aurk mouse L929sA cells transfected with human Fas assessed as increase in nuclear area after 24 hrs in presence of TNF by Hoechst 33342 staining-based microscopic assay. The gist of the method:
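L929sAhFAS cells treated with compound; mean nuclear area is measured and fitted as a sigmoidal dose–response curve.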

In data set [6] the test system is Aurk (Aurora kinase). Description: Inhibition of Aurk in mouse L929sA cells transfected with human Fas assessed as increase in nuclear area at 3 uM after 24 hrs in presence of TNF by Hoechst 33342 staining-based microscopic assay relative to control. The class given is cell-based.
Data set [7] deals with Aurk (Aurora kinase). Description: Inhibition of Aurk in mouse L929sA cells transfected with human Fas assessed as reduction in cell growth at 3 uM after 24 hrs in presence of TNF by Hoechst 33342 staining-based microscopic assay relative to control.

Consider `CN1C(=O)NC(Cc2c[nH]c3c(Cl)cccc23)C1=O` (centres undefined), for which the IC50 at Aurora kinase B and at Aurora kinase A was more than 3000 nM each time. Moreover, in the data set on Mus musculus, the result was Active.
As to `Cc1cc(Nc2nc(Sc3ccc(NC(=O)C4CCCCC4)cc3)nc(N3CCN(C)CC3)n2)n[nH]1`, the IC50 stood at 229 nM on Aurora kinase B; 330 nM in [1]; 210 nM at Aurora kinase A; 2470 nM in data set [4]; 400 nM in [5]. Besides, the inhibition in data set [2] and in data set [3] was less than 50% each time.
For the compound `Cc1[nH]nc(Nc2cc(N3CCCCC3)nc(Sc3ccc(NC(=O)C4CCCCC4)cc3)n2)c1C`, the IC50 in data set [1] and in data set [5] was more than 3000 nM in each case. Also, the inhibition at 24 h, 3 µM in the data set on Aurk (Aurora kinase) [6] and in the data set with Aurk (Aurora kinase) [7] was less than 50% each time. Further, the inhibition in data set [2] and in data set [3] was less than 50% throughout.
For `Cc1[nH]nc(Nc2nc(Nc3ccc(NC(=O)C4CCCCC4)cc3)nc(N3CCCCC3)n2)c1C`, the half-inhibitory concentration (IC50) in data set [1] and in data set [5] was more than 3000 nM throughout. Moreover, the inhibition at 24 h, 3 µM in the data set with Aurk (Aurora kinase) [6] and with Aurk (Aurora kinase) [7] was less than 50% throughout. For the same compound, the inhibition in data set [2] and in data set [3] was less than 50% throughout.
As for `Cc1cc(Nc2cc(N3CCN(C)CC3)nc(Nc3ccc(NC(=O)C4CC4)cc3)n2)n[nH]1`, the IC50 on Aurora kinase B was 1340 nM; in [1], more than 3000 nM; at Aurora kinase A it was 293 nM; in data set [4], 178 nM; in data set [5], more than 3000 nM. Further, the inhibition at 24 h, 3 µM in the data set on Aurk (Aurora kinase) [6] and in the data set on Aurk (Aurora kinase) [7] was less than 50% in each case. The result in the data set on Mus musculus was Active.
Take `Cc1[nH]nc(Nc2cc(N3CCOCC3)nc(Nc3ccc(NC(=O)C4CCCCC4)cc3)n2)c1C`: the IC50 in [1] and in [5] was more than 3000 nM each time. In addition, the inhibition at 24 h, 3 µM with Aurk (Aurora kinase) [6] and with Aurk (Aurora kinase) [7] was less than 50% each time. For the same compound, the inhibition in data set [2] and in [3] was less than 50% in each case.
Consider `Cc1cc(Nc2nc(Sc3ccc(NC(=O)C4CC4)cc3)nc(N3CCCCC3)n2)n[nH]1`, for which the IC50 in data set [1] and in data set [5] was more than 3000 nM in each case. In addition, the inhibition at 24 h, 3 µM in the data set with Aurk (Aurora kinase) [6] and in the data set on Aurk (Aurora kinase) [7] was less than 50% each time. Moreover, the inhibition in data set [2] and in data set [3] was less than 50% in each case.
Regarding `Cc1[nH]nc(Nc2cc(N3CCN(C)CC3)nc(Nc3ccc(NC(=O)C4CCCCC4)cc3)n2)c1C`, the half-maximal inhibitory concentration (IC50) in data set [1] and in data set [5] was more than 3000 nM throughout. Moreover, the inhibition at 24 h, 3 µM in the data set with Aurk (Aurora kinase) [6] and in the data set on Aurk (Aurora kinase) [7] was less than 50% in each case. The inhibition in [2] and in data set [3] was less than 50% in each case.
For the compound `Cc1cc(Nc2nc(Nc3ccc(NC(=O)C4CC4)cc3)nc(N3CCN(C)CC3)n2)n[nH]1`, the IC50 in data set [1] and in data set [5] was more than 3000 nM throughout. The inhibition at 24 h, 3 µM with Aurk (Aurora kinase) [6] and in the data set on Aurk (Aurora kinase) [7] was less than 50% throughout. Moreover, the inhibition in data set [2] and in data set [3] was less than 50% throughout.
Turning to `Cc1[nH]nc(Nc2nc(Nc3ccc(NC(=O)C4CCCCC4)cc3)nc(N3CCN(C)CC3)n2)c1C`, the IC50 in [1] and in data set [5] was more than 3000 nM each time. In addition, the inhibition at 24 h, 3 µM with Aurk (Aurora kinase) [6] and with Aurk (Aurora kinase) [7] was less than 50% in each case. Moreover, the inhibition in [2] and in data set [3] was less than 50% throughout.
For the compound `Cc1cc(Nc2nc(Nc3ccc(NC(=O)C4CC4)cc3)nc(N3CCCCC3)n2)n[nH]1`, the IC50 in data set [1] and in data set [5] was more than 3000 nM each time. For the same compound, the inhibition at 24 h, 3 µM in the data set with Aurk (Aurora kinase) [6] and in the data set with Aurk (Aurora kinase) [7] was less than 50% in each case. Moreover, the inhibition in [2] and in [3] was less than 50% throughout.
As to `Cc1[nH]nc(Nc2nc(Nc3ccc(NC(=O)C4CC4)cc3)nc(N3CCCCC3)n2)c1C`, the IC50 in data set [1] and in [5] was more than 3000 nM each time. Further, the inhibition at 24 h, 3 µM in the data set with Aurk (Aurora kinase) [6] and in the data set with Aurk (Aurora kinase) [7] was less than 50% in each case. Also, the inhibition in [2] and in data set [3] was less than 50% in each case.
For the compound `Cc1cc(Nc2cc(N3CCOCC3)nc(Nc3ccc(NC(=O)C4CC4)cc3)n2)n[nH]1`, the concentration for half-maximal inhibition (IC50) at Aurora kinase B is 853 nM; in data set [1], more than 3000 nM; on Aurora kinase A, 430 nM; in [5], more than 3000 nM. In addition, the inhibition at 24 h, 3 µM in the data set with Aurk (Aurora kinase) [6] and in the data set on Aurk (Aurora kinase) [7] was less than 50% each time. Besides, the outcome with Mus musculus was Active.
`CCN1CCN(c2cc(Nc3n[nH]c(C)c3C)nc(Sc3ccc(NC(=O)C4CC4)cc3)n2)CC1`: the IC50 in data set [1] and in [5] was more than 3000 nM in each case. The inhibition at 24 h, 3 µM in the data set on Aurk (Aurora kinase) [6] and with Aurk (Aurora kinase) [7] was less than 50% in each case. Besides, the inhibition in data set [2] and in data set [3] was less than 50% throughout.
With `Cc1cc(Nc2cc(N3CCCCC3)nc(Nc3ccc(NC(=O)C4CC4)cc3)n2)n[nH]1`, the concentration for half-maximal inhibition (IC50) is 959 nM on Aurora kinase B, more than 3000 nM in data set [1] and more than 3000 nM in data set [5]. Also, the inhibition at 24 h, 3 µM in the data set on Aurk (Aurora kinase) [6] and in the data set on Aurk (Aurora kinase) [7] was less than 50% throughout. The result with Mus musculus was inactive.
Regarding `Cc1[nH]nc(Nc2cc(N3CCOCC3)nc(Sc3ccc(NC(=O)C4CCCCC4)cc3)n2)c1C`, the half-inhibitory concentration (IC50) in data set [1] and in data set [5] was more than 3000 nM each time. Further, the inhibition at 24 h, 3 µM with Aurk (Aurora kinase) [6] and in the data set on Aurk (Aurora kinase) [7] was less than 50% each time. The inhibition in data set [2] and in data set [3] was less than 50% throughout.
Regarding `Cc1cc(Nc2nc(Nc3ccc(NC(=O)C4CCCCC4)cc3)nc(N3CCCCC3)n2)n[nH]1`, the IC50 in [1] and in data set [5] was more than 3000 nM throughout. In addition, the inhibition at 24 h, 3 µM with Aurk (Aurora kinase) [6] and with Aurk (Aurora kinase) [7] was less than 50% throughout. Also, the inhibition in data set [2] and in data set [3] was less than 50% throughout.
Take `Cc1[nH]nc(Nc2nc(Sc3ccc(NC(=O)C4CCCCC4)cc3)nc(N3CCOCC3)n2)c1C`: the IC50 in [1] and in [5] was more than 3000 nM throughout. Further, the inhibition at 24 h, 3 µM in the data set on Aurk (Aurora kinase) [6] and in the data set with Aurk (Aurora kinase) [7] was less than 50% each time. Moreover, the inhibition in data set [2] and in data set [3] was less than 50% in each case.
